Results of several laboratories.
Lines come from different studies, so protocols differ.
Target: Activin receptor type-1 (ACVR1, Homo sapiens, UniProt Q04771)
Sequence (Q04771 21-509, as in one of the studies): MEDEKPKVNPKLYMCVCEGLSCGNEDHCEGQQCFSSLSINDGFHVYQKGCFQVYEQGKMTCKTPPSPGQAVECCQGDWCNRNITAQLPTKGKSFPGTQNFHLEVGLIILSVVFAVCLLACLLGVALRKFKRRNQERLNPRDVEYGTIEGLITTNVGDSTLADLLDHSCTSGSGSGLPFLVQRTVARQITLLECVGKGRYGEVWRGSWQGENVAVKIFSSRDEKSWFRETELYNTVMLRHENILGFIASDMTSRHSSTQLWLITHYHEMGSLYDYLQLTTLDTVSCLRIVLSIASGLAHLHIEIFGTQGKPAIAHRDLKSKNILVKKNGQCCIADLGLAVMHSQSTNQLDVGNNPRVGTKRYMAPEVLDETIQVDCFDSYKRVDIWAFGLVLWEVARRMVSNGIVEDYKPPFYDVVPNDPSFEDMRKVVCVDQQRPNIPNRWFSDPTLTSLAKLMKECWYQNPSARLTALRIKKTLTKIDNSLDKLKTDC

Cn1cc(-c2cccc(N3CCc4c(sc5c4CC(C)(C)C5)C3=O)c2CO)cc(Nc2ccncn2)c1=O
inhibition (enzyme activity; inhibitor; 1 µM): -1%

O=c1[nH]c2ccccc2n1C1CCN(Cc2ccc(-c3[nH]c4cc5ncnc5cc4nc3-c3ccccc3)cc2)CC1
remaining signal (cell-free assay; 0.5 µM): 102%

COc1ncccc1-c1cnn2ccc(N3CCN(C(=O)OC(C)C)CC3)nc12
remaining binding (binding; competition with immobilised ligand; 1 µM): 72%

Cn1cncc1[C@](O)(COc1ccc(C#N)cc1-c1ccc(OC(F)(F)F)cc1)c1ccc(C#N)cc1
remaining binding (cell-free assay; competition with immobilised ligand; 1 µM): 78%

Cc1nn(C)cc1-c1nc2c(N3CCN(Cc4ccc(Cl)cc4)CC3)c(Cl)cnc2[nH]1
remaining binding (binding; competition with immobilised ligand; 1 µM): 90%

N#CC1(c2ccccn2)CCN(Cc2cc(C(=O)O)c(=O)n3ccccc23)CC1
remaining binding (cell-free assay; competition with immobilised ligand; 1 µM): 96%

CC(C)(C)c1cc(C=C(C#N)C#N)cc(Br)c1O
remaining activity (enzyme activity; inhibitor; 0.5 µM): 102%

Nc1ncc(-c2nc(N3CCOCC3)nc(N3CCOCC3)n2)c(C(F)F)n1
remaining binding (cell-free assay; competition with immobilised ligand; 10 µM): 83%
